# In ChEMBL document CHEMBL3632468, “Discovery and optimisation studies of antimalarial phenotypic hits” (Eur J Med Chem, 2015):
# Experiments:
# Plasmodium berghei [1] = assay: Antimalarial activity against Plasmodium berghei ANKA expressing GFP infected in NMRI mouse assessed as inhibition of parasitemia at 50 mg/kg, ip qd administered as single dose on day 0 to 4 of exposure measured on day 5 post exposure by FACS method relative to control; format: functional
# Procedure, shortened: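 P. berghei ANKA GFP infection in mice; dosed intraperitoneally at 50 mg/kg/day × 4, with chloroquine 10 mg/kg ip as reference and untreated controls. Read-out was % reduction in parasitaemia relative to controls, with survival in days also recorded.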
# Plasmodium berghei [2] = assay: Antimalarial activity against Plasmodium berghei ANKA expressing GFP infected in NMRI mouse assessed as increase in mouse survival at 50 mg/kg, ip qd administered as single dose on day 0 to 4 of exposure measured on day 5 post exposure by FACS method (reference value: 7 days); format: functional
# Procedure, shortened: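 P. berghei ANKA GFP infection in mice, dosed intraperitoneally at 50 mg/kg/day × 4. An untreated control group and a chloroquine 10 mg/kg ip reference group were included. Read-outs were % reduction in parasitaemia and mean survival in days.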
# Liver = assay: Intrinsic clearance in mouse liver microsomes assessed as compound metabolized at 1 uM pre-incubated at 37 degC before addition of NADPH-generating system by LC/MS method; format: ADME
# Liver microsome [3] = assay: Drug metabolism in human liver microsomes at 1 uM by LC/MS method; format: ADME
# [4] = Drug metabolism in mouse liver microsomes at 1 uM by LC/MS method; format: ADME
# [5] = Solubility in phosphate buffer at pH 6.5 by nephelometry; format: physicochemical
# Liver microsome [6] = assay: Intrinsic clearance in human liver microsomes assessed as compound metabolized at 1 uM pre-incubated at 37 degC before addition of NADPH-generating system by LC/MS method; format: ADME
structure (smiles),measurement,setting,value
Cc1cc(/C=C2\S/C(=N\c3ccccc3)N(C3CCCCC3)C2=O)c(C)n1-c1ccc(F)cc1,inhibition in vivo at 50 mg/kg,Plasmodium berghei [1],12%
same,Survival,Plasmodium berghei [2],6 days
same,CLH,Liver,0.055 mL/min/mg
same,Drug metabolism,Liver microsome [3],metabolite_notdetected
same,Drug metabolism,[4],metabolite_notdetected
same,solubility kinetic,[5],0.8 µg/mL
same,CLH,Liver microsome [6],0.36 mL/min/mg
